# In ChEMBL document CHEMBL4145474, “Discovery of novel piperonyl derivatives as diapophytoene desaturase inhibitors for the treatment of methicillin-, vancomycin- and linezolid-resistant Staphylococcus aureus infections” (Eur J Med Chem, 2018):
# Activity calls are given as the source filed them. The rule behind the calls is not given here.
# Columns and labels:
# [1] = biological target: T1, 4,4'-diapophytoene desaturase (4,4'-diaponeurosporene-forming) (Staphylococcus aureus (strain Newman), UniProt O07855); test: Inhibition of Staphylococcus aureus Newman 6His-tagged CrtN expressed in Escherichia coli BL21(DE3) assessed as 4,4'-diapophytoene accumulation
# T1 sequence (O07855 whole entry): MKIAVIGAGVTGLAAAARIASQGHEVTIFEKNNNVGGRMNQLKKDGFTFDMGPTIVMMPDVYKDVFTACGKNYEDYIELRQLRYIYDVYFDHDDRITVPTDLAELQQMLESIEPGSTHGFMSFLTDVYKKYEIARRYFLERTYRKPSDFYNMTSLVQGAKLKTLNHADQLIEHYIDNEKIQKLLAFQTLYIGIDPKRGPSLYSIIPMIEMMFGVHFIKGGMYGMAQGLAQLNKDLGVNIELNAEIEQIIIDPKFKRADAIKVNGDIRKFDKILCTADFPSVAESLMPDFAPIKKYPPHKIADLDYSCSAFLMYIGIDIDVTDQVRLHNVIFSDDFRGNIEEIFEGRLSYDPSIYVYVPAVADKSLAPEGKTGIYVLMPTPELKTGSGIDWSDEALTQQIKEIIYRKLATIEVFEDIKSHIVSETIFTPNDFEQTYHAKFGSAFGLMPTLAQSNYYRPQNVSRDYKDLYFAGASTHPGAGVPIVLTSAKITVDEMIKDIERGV
# Staphylococcus aureus [2] = test: Antibacterial activity against methicillin-resistant Staphylococcus aureus USA300 LAC assessed as decrease in bacterial survival at 1 uM after 24 hrs by H2O2 killing assay; assay type: functional, organism-based
# Staphylococcus aureus [3] = test: Antibacterial activity against vancomycin-intermediate methicillin-resistant Staphylococcus aureus Mu50 assessed as decrease in bacterial survival at 1 uM after 24 hrs by H2O2 killing assay; assay type: functional, organism-based
# Staphylococcus aureus [4] = test: Antibacterial activity against wild type Staphylococcus aureus Newman infected in BALB/c mouse assessed as decrease in bacterial survival in mouse liver at 0.1 mg, ip bid administered 4.5 days after 6 hrs bacterial infection measured after 90 hrs relative to control; assay type: functional
# [5] = biological target: T2, 4,4'-diapophytoene desaturase (4,4'-diaponeurosporene-forming) (Staphylococcus aureus (strain Mu50 / ATCC 700699)) (UniProt Q99R76); test: Inhibition of CrtN in vancomycin-intermediate methicillin-resistant Staphylococcus aureus Mu50 assessed as bacterial survival after 6 hrs by human whole blood killing assay (reference value: 8.66%); details: Staphylococcus aureus subsp. aureus Mu50
# T2 sequence (whole entry): T1 sequence (O07855 whole entry)
# Outline: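 Overnight cultures spun, resuspended in sterile PBS at 1 × 10⁷ CFU/mL, then mixed 1:10 with fresh whole blood from healthy human volunteers (final 1 × 10⁶ CFU/mL). Incubated 6 h at 37 °C; surviving CFU counted by plating dilutions on TSA. Two independent experiments.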
# Staphylococcus aureus [6] = test: Growth inhibition of methicillin/linezolid-resistant Staphylococcus aureus NRS271 at 0.2 mM incubated for overnight; assay type: functional, organism-based
# Outline: (§1)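 Overnight cultures washed in PBS and diluted in TSB to OD600 ~1.0. Inoculated to a final OD600 of about 0.05 into TSB containing compound (0.2 or 0.05 mM, from a 20 mM DMSO stock) or DMSO growth control, overlaid with paraffin wax. OD600 read every 30 min during overnight incubation at 37 °C.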
# Staphylococcus aureus [7] = test: Growth inhibition of methicillin-resistant Staphylococcus aureus USA300 LAC at 0.2 mM incubated for overnight; assay type: functional, organism-based
# Outline: as §1
# HEK-293T = test: Cytotoxicity against HEK293T cells assessed as reduction in cell viability after 72 hrs by CCK-8 assay; assay type: functional; details: Homo sapiens
# Outline: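 HepG2 or HEK-293T cells were seeded at 5000 per well and grown 24 h at 37 °C, 5% CO₂. Cells were then exposed to compound for 72 h; compound came from DMSO, diluted in medium to final DMSO <0.4%, with a DMSO-matched vehicle control. Viability was read by 10% CCK-8 for 1 h, absorbance 450 nm, in triplicate.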
# [8] = Solubility of the compound in water by UV analysis; assay type: physicochemical
# Staphylococcus aureus [9] = test: Antibacterial activity against vancomycin-intermediate methicillin-resistant Staphylococcus aureus Mu50 infected in BALB/c mouse assessed as decrease in bacterial survival in mouse liver at 0.1 to 0.4 mg, ip bid administered 4.5 days before 24 hrs bacterial infection measured after 90 hrs; assay type: functional, organism-based
# Outline: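 6–8-week-old female BALB/c mice (SPF) dosed intraperitoneally twice daily over 4.5 d at 0.1 or 0.4 mg/bid. Pre-treatment started before infection; post-treatment started 6 h after infection. Vancomycin and linezolid controls given as pre-treatment at 0.4 mg/bid. Retro-orbital inoculation: Mu50 1.1 × 10⁹ CFU, NRS271 1.8 × 10⁸ CFU. Kidneys and livers homogenised in PBS/0.01% Triton X-100 and plated on TSA for CFU.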
# Staphylococcus aureus [10] = test: Antibacterial activity against methicillin-resistant Staphylococcus aureus USA400 MW2 assessed as decrease in bacterial survival at 1 uM after 24 hrs by H2O2 killing assay; assay type: functional, organism-based
# [11] = biological target: T3, 4,4'-diapophytoene desaturase (4,4'-diaponeurosporene-forming) (Staphylococcus aureus (strain Newman)) (UniProt O07855); test: Inhibition of CrtN in wild type Staphylococcus aureus Newman assessed as decrease in bacterial survival at 1 uM after 24 hrs by H2O2 killing assay relative to control; details: Staphylococcus aureus subsp. aureus str. Newman
# T3 sequence (whole entry): T1 sequence (O07855 whole entry)
# Outline: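 Bacteria were grown 24 h at 37 °C in TSB with compound, DMSO vehicle or NAC, then washed twice in PBS. Each reaction held 4 × 10⁶ CFU with H₂O₂ at 1.5% final, shaken 30 min at 37 °C and 250 rpm, then quenched with 1000 U/mL catalase. Survival was counted as CFU on TSA. Two independent experiments.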
# Staphylococcus aureus [12] = test: Antibacterial activity against wild type Staphylococcus aureus Newman infected in BALB/c mouse assessed as decrease in bacterial survival in mouse kidney at 0.1 to 0.4 mg, ip bid administered 4.5 days after 6 hrs bacterial infection measured after 90 hrs; assay type: functional, organism-based
# Outline: (§2)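 Female BALB/c mice, 6-8 weeks old, infected retro-orbitally with 2.2 × 10⁷ CFU S. aureus Newman. Intraperitoneal dosing in 12 intervals: pre-treatment groups received a total of 50 or 200 mg/kg starting before infection; post-treatment groups received a total of 39 or 156 mg/kg starting 6 h after infection. Vehicle was ddH₂O. At 90 h post-infection, liver or kidney was homogenized in PBS/0.01% Triton X-100 and plated on TSA for CFU.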
# Staphylococcus aureus [13] = test: Inhibition of pigmentation in methicillin/linezolid-resistant Staphylococcus aureus NRS271 after 48 hrs by spectrophotometric method; assay type: functional, organism-based; details: NRS271, 48 h
# Outline: (§3)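 Bacteria grown in 4 mL TSB for 48 h at 37 °C with compound serially diluted from DMSO, in duplicate; DMSO vehicle control and non-pigmented CrtN mutant as reference. Cells from 3 mL of culture washed twice with 0.01 M PBS and pigment extracted into methanol. Absorbance read at 450 nm; IC50 fitted from the concentration series.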
# Staphylococcus aureus [14] = test: Antibacterial activity against wild type Staphylococcus aureus Newman infected in BALB/c mouse assessed as decrease in bacterial survival in mouse kidney at 0.1 to 0.4 mg, ip bid administered 4.5 days before 24 hrs bacterial infection measured after 90 hrs; assay type: functional, organism-based
# Outline: as §2
# Staphylococcus aureus [15] = test: Inhibition of pigmentation in methicillin-resistant Staphylococcus aureus USA400 MW2 after 48 hrs by spectrophotometric method; assay type: functional, organism-based; details: USA400 MW2, 48 h
# Outline: as §3
smiles,measurement,setting,value
CN(C/C=C/C=C/c1ccc(C(F)(F)F)cc1F)Cc1ccc2c(c1)OCO2.Cl,IC50,[1],0.408 µM
same,Activity,Staphylococcus aureus [2],inactive
same,Activity,Staphylococcus aureus [3],inactive
same,Activity,Staphylococcus aureus [4],97.06%
same,Survival,[5],0.28%
same,growth inhibition (GI),Staphylococcus aureus [6],inactive
same,growth inhibition (GI),Staphylococcus aureus [7],inactive
same,CC50,HEK-293T,92.6 µM
same,solubility,[8],8690 µg/mL
same,Activity,Staphylococcus aureus [9],Active
same,Activity,Staphylococcus aureus [10],inactive
same,fold change (FC),[11],11.7
same,Activity,Staphylococcus aureus [12],Active
same,IC50,Staphylococcus aureus [13],0.0041 µM
same,Activity,Staphylococcus aureus [14],Active
same,IC50,Staphylococcus aureus [15],0.0076 µM
